Test results reported in PMC8892239 (EFSA Journal, 2022).
Where “and” joins values, the source holds several entries; their conditions need not be identical. Equal values may be shown once. Read-outs that look alike come from different tables or passages of the source.

Columns and labels:
[1] = tested on: laying hens; assay: Tolerance study in laying hens; format: in vivo, HyLine Brown layers; settings: 50 mg ethoxyquin/kg feed
[2] = tested on: Pisum sativum (pea); assay: Seedling emergence and seedling growth test, OECD 208; format: in vivo; settings: 21 days
In short: (§1)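 Soil was spiked with the test compound; measured concentrations were checked against nominal. From 50% emergence in controls, emergence, survival and visible phytotoxicity were recorded weekly for 21 days. At the end, emergence, survival, shoot fresh weight and visible damage were recorded. Effect concentrations were derived from dose–response curves.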

[3] = Antioxidant efficacy, storage of complete feed for sows; settings: for peroxide value after 3 months of storage: basal feed 47.3 meq O2/kg fat
[4] = Oxygen bomb method, feed for chickens for fattening; settings: for induction period: basal feed 7 h
[5] = tested on: Chironomus riparius; assay: Water-sediment test with spiked sediment, OECD 218, 28 days; format: in vivo; settings: nominal
In short: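 GLP static 28-day Chironomus riparius water–sediment test per OECD 218. The sediment was spiked at 62.5, 125, 250, 500 and 1,000 mg/kg sediment DW (nominal).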

[6] = tested on: male BALB/c mice; assay: Subchronic; format: in vivo, mouse; settings: EQ 5,000 mg/kg feed, after 10 days, mice refused their feed
In short: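 Groups of 10 BALB/c mice were fed the dimer for 90 days. Nominal levels were 0, 0.1, 1, 100, 1,000, 3,000 and 5,000 mg/kg feed, equal to 0, 0.015, 0.081, 10, 99, 286 and 518 mg/kg bw per day. A parent-compound group started at 5,000 mg/kg feed, was reduced to 1,000 mg/kg feed and was later excluded. BMD modelling used a 10% (or 20%) benchmark response.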

[7] = tested on: Avena sativa (oat); assay: Seedling emergence and seedling growth test, OECD 208; format: in vivo
In short: as §1

[8] = ref EFSA FEEDAP Panel, 2015; cited from earlier work
[9] = tested on: cattle for fattening; assay: Tolerance study in cattle for fattening; format: in vivo, male Holstein calves
[10] = Assessment of secondary poisoning
[11] = Metabolism of 14C-EQ in liver microsomes; format: in vitro ADME, rat, laying hen and goat; settings: 10 and 100 µM, 37°C, 2 h
In short: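 Liver microsomes were used. Hen (Isa-Warren) and goat (Deutsche Edelziege/Burenziege) microsomes were prepared in-house; rat microsomes were commercial. Incubation was with ring-¹⁴C(U)-labelled test compound at 10 and 100 µM, 37°C, 2 h.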

[12] = Adsorption coefficient; format: physicochemical
In short: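 Koc estimated under GLP per OECD 121 from the HPLC retention time of the test compound. Runs were done at pH 6.5 and at pH 2.5 because the compound ionises at soil-relevant pH.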

[13] = tested on: soil microflora; assay: Nitrogen Transformation Test, OECD 216
In short: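 Soil nitrogen transformation test per OECD 216, assessed on day 28. An effect was judged as deviation from control, with 25% as the criterion. A maximum variation below 15% was the validity criterion.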

[14] = Forced degradation of EQ in compound feed; format: physicochemical
[15] = tested on: Eisenia andrei; assay: Earthworm reproduction test, OECD 222; format: in vivo; settings: 56 days, nominal
In short: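 GLP 56-day Eisenia andrei test per OECD 222. Eight nominal soil levels were used: 16, 29, 53, 95, 171, 309, 556 and 1,000 mg/kg soil DW. A solvent control was included. Four replicates per treatment, eight for the solvent control, 10 worms per replicate. Reproduction, mortality and growth were scored.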

[16] = tested on: dairy cows; assay: 36-day feeding study with lactating cows; format: in vivo, Holstein cows; settings: up to 10× the maximum recommended level, fed for 36 days
[17] = Residues of EQ and metabolites/TPs in laying hen tissues and eggs; format: in vivo, laying hens; settings: liquid egg, control (0 mg EQ/kg feed); LOQ 2 µg/kg whole egg
In short: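 Liver, kidney, muscle and skin/fat were taken from eight hens per group after 56 days of feeding. Twelve eggs per treatment were collected: four per day on three consecutive days at the end of the study. EQ, EQDM, EQI, DHEQ, DEQ and metabolites A–C were measured. LOQs: EQ 0.5 (muscle) to 2 (other tissues) µg/kg; EQDM 0.5–1 µg/kg; EQI 1.5 µg/kg; DHEQ 0.5 µg/kg; whole egg 2 µg/kg per analyte.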

[18] = ref EFSA, 2010, cited from earlier work
[19] = Antioxidant efficacy, storage of complete feed for chickens for fattening
[20] = tested on: Lumbriculus variegatus; assay: Water-sediment test, OECD 225, 28 days; format: in vivo
In short: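 Lumbriculus variegatus test per OECD 225 in spiked artificial sediment, run for 28 days. Nominal levels were 18.8, 37.5, 75, 150, 300 and 600 mg/kg sediment DW, with four replicates each. An untreated control and a solvent control were run, six replicates each.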

[21] = tested on: Brassica napus (oilseed rape); assay: Seedling emergence and seedling growth test, OECD 208; format: in vivo; settings: 21 days
In short: as §1

[22] = Metabolism of 14C-EQ in liver slices; format: in vitro ADME, rat, laying hen and goat; settings: 10 and 100 µM, 37°C, 2 h

## CCOc1ccc2c(c1)C(C)=CC(C)(C)N2 [EQ, 6‐ethoxy‐1,2‐dihydro‐2,2,4‐trimethylquinoline]
[1]
  margin of safety: 10 ×
[2]
  EC50, shoot fresh weight: 181.3 mg/kg
[3]; 25 mg EQ/kg feed (EQ25)
  EQ content after 3 months of storage: completely disappeared
  peroxide value after manufacturing: 0.89 meq O2/kg fat
  peroxide value after 3 months of storage: approx. 23.8
[3]; 50 mg EQ/kg feed (EQ50)
  peroxide value after manufacturing: 1.36 meq O2/kg fat
  reduction of EQ after 3 months of storage: approx. 80%
  peroxide value after 3 months of storage: ~13.6
[4]; 25 mg ethoxyquin/kg feed
  induction period: 7.6 h
[4]; 50 mg ethoxyquin/kg feed
  protection factor: 1.46
  induction period: 9.9 h
[5]
  EC10 development rate: > 250 mg/kg sediment DW
  NOEC development rate: 125 mg/kg sediment DW
  NOEC emergence rate: 250 mg/kg sediment DW
[6]
  loss of initial body weight: 11%
[7]; 21 days
  EC50, shoot fresh weight: 242.2 mg/kg
[7]; up to 1,000 mg test item/kg soil DW
  effects on seedling emergence and survival of emerged seedlings: No adverse effects
[8]
  conclusion on toxicological profile: not genotoxic, carcinogenic, and does not cause developmental toxicity in the offspring
[9]; 50 mg ethoxyquin/kg feed
  margin of safety: 10
[9]; 1× (50 mg/kg feed), 42 days
  gamma-glutamyl transpeptidase: 22.4 µ/L
  platelet count: 452000 µL⁻¹
[9]; 3× (150 mg/kg feed), 42 days
  platelet count: 394000 µL⁻¹
[9]; 10× (500 mg/kg feed), 42 days, p = 0.01 to the control
  platelet count: 264000 µL⁻¹
[10]
  PECfish/PNECoral: 1
[10]; from NOEC 80 mg/kg feed, assessment factor of 90
  NECoral: 0.89 mg/kg
[10]; listed as Ethoxyquin
  PECfish/PNECoral: 1.0
[11]
  extent of metabolism: metabolised extensively
[11]; irrespective of origin
  number of metabolites identified: 18
[12]
  Koc (used for Phase II exposure assessment): 331 L/kg
[12]; pH 2.5
  Log Koc: 1.55
  estimated Koc: 35
[12]; pH 6.5
  Log Koc: 2.52
  estimated Koc: 331
[13]; day 28, 10.70 mg test item/kg soil DW
  deviation from control: < 25%
[13]; day 28, highest tested concentration 10.70 mg test item/kg soil DW
  effect on soil nitrogen transformation: no adverse effects
[14]; H2O2
  share of the lost EQ identified as DMEQ, EQI and EQDM: around 56%
[14]; H2O2, after 4 h
  EQ oxidised: 83%
[14]; H2O2, spontaneously
  EQ oxidised: 75%
[15]
  LC50 (mortality): 693 mg test item/kg soil DW
  NOEC for biomass: ≥ 556 mg test item/kg soil DW
  NOEC for mortality: 556 mg test item/kg soil DW
  NOEC for reproduction: 171 mg test item/kg soil DW
[16]
  effect on performance parameters: had no influence on the performance parameters
[17]
  residue in eggs: ˂ LOQ^( ^d ^)
[18]; pH 5
  Octanol/water partition coefficient (log Kow 25°C): 3.18
[18]; pH 7
  Octanol/water partition coefficient (log Kow 25°C): 3.39
[18]; pH 9
  Octanol/water partition coefficient (log Kow 25°C): 3.19
[19]; 25–30°C, 55–65% RH, EQ = 50 mg EQ/kg feed (EQ50)
  loss of EQ content in feed after 3 months: approximately 40%
[19]; Panel's overall conclusion
  range in which considered an efficacious antioxidant in feed: 25–50 mg/kg complete feed
[20]
  EC10 for total number of worms/reproduction and total biomass per replicate: 148 mg test item/kg sediment DW and 148 ^* mg test item/kg sediment DW
  NOEC for total number of worms and reproduction: 150 mg test item/kg sediment DW
[20]; 300 mg/kg sediment DW
  mortality: 50%
[20]; 600 mg/kg sediment DW
  mortality: 100%
[21]
  EC50, shoot fresh weight: 155.6 mg/kg
[22]
  extent of metabolism: metabolised extensively
[22]; irrespective of origin
  number of metabolites identified: 17
